Shown is part of a subset that was picked to be rich in hits.
CHOP inhibitor – inhibitors of CHOP promoter induction, primary screen, cell-based, unfolded protein response, luciferase reporter; CHO-K1 CHOP-promoter luciferase, tunicamycin-induced, 15-18 h; inhibition, % at 10 µM; 220,000 compounds, 3.8% hits; AID 2732, 2010;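 active = compounds that reduced the stress-induced luciferase reporter signal by more than about 70% of percent inhibition, limit read from the data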;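 note: 0% = tunicamycin plus vehicle and 100% = wells without tunicamycin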
TLR9-MyD88 inh – inhibitors of TLR9-MyD88 association in cells, primary screen, cell-based, CHO, BLA complementation, fluorescence | CCF4 FRET ratio | 340,000 compounds, 0.21% hits | Toll-like receptor 9 (Homo sapiens) + Myeloid differentiation primary response protein … | inhibition, % at 4.98 µM | AID 504734, 2011;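 active = inhibition above the mean over all tested compounds plus 3 SD, cut at about 21% in these data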;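 note: 0% = DMSO only wells and 100% = clavulanate BLA inhibitor control wells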
NOD2-RIPK2 inh – NOD2-RIPK2 binding disruptors in cells, primary screen, fluorescence, CHO cells, BLA complementation | AID 624267, 2012 | 360,000 compounds, 0.38% hits | CCF4 ratio | inhibition, % at 4.98 µM | Receptor-interacting serine/threonine-protein kinase 2 (Homo sapiens), O43353; in the data active = inhibition above about 21%;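 note: 0% = vehicle only and 100% = reference blocker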
UPR CHOP act – activators of apoptotic CHOP UPR arm, primary screen, cell-based, CHO-CHOP luciferase reporter, luminescence, uHTS; UPR activation; percent of tunicamycin response over DMSO baseline; activation, % at 10 µM; 330,000 compounds, 0.34% hits; AID 449763, 2010;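 active = at 10 µM dose, activation of 40% or more, normalized to positive control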;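 note: 100% = tunicamycin at 10 µg/mL and 0% = DMSO alone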
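Test system: CHO-CHOP cells, stable luciferase reporter of PERK-eIF2a-CHOP signalling | Quantity: 500 CHO-CHOP cells per well | Buffer or medium: F12 plus 10% serum | Compound dosing: 10 µM single point, 0.5% DMSO | Schedule: 6 h compound treatment, 37 °C | Signal: Luciferase luminescence | Control set: Tunicamycin high control, DMSO low control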
UPR XBP1 act – activators of adaptive XBP1 UPR arm, primary screen, cell-based, CHO-XBP1 luciferase reporter, luminescence, uHTS; IRE1-XBP1 UPR activation; percent of tunicamycin response, DMSO as zero; 330,000 compounds, 0.33% hits; activation, % at 20 µM; AID 463104, 2010;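 active = versus positive control, 20 µM dose yields 30% or more activation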;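 note: 100% = tunicamycin at 10 µg/mL and 0% = DMSO only wells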
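Material: CHO-XBP1 cells stably carrying IRE1-XBP1-driven luciferase reporter | Medium: F12 with 10% serum | Compound dosing: 20 µM single concentration, DMSO 1% | Incubation: Overnight seeding at 37 °C, 6 h compound treatment at 37 °C | Detection: Steady-Glo luminescence read | Read-out basis: % activation of reporter signal versus tunicamycin and DMSO controls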
TLR4 MyD88 comp – inhibitors of TLR4-MyD88 association in cells, primary screen, cell-based, HeLa CL3-4, BLA complementation, FRET ratio | Toll-like receptor 4 (Homo sapiens) + Myeloid differentiation primary response protein … | HeLa CL3-4 TLR4/MyD88 BLA complementation | inhibition, % at 8.4 µM | 200,000 compounds, 0.18% hits | AID 861, 2007; in the data active = inhibition above about 25%;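 note: 0% = vehicle and 100% = reference inhibitor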
Target sequence (O00206 whole entry, looked up): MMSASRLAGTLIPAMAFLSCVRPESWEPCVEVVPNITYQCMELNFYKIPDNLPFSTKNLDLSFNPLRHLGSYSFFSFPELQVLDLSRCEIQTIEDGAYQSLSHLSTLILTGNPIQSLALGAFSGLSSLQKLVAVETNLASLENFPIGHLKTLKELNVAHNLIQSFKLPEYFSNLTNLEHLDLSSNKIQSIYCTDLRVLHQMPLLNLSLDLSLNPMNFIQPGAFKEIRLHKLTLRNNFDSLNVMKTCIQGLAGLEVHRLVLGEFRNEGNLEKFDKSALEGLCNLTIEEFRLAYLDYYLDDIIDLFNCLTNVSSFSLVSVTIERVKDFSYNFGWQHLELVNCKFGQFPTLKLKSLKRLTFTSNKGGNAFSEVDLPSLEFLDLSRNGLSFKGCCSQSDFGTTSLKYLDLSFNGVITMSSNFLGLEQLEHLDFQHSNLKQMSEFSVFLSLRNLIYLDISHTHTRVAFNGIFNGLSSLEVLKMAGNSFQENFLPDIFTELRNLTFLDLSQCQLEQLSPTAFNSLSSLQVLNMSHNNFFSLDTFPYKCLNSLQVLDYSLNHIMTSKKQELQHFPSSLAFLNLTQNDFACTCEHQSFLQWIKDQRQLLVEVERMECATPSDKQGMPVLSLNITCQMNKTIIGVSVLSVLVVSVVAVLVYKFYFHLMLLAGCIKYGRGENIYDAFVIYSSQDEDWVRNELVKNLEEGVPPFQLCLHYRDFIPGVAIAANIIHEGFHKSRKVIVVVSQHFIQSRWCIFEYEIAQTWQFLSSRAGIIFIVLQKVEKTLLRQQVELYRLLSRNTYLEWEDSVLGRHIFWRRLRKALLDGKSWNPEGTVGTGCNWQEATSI
Target sequence (Q99836 whole entry, looked up): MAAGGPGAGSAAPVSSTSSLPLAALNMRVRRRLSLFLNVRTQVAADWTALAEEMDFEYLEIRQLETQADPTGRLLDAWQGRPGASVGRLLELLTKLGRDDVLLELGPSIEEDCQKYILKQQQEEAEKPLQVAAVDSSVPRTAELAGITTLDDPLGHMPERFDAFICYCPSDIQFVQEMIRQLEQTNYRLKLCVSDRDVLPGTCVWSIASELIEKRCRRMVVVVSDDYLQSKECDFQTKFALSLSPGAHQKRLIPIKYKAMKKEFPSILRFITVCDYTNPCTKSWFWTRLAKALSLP
An asterisk follows results filed as active; / = not tested or not shown.

SMILES	CHOP inhibitor	TLR9-MyD88 inh	NOD2-RIPK2 inh	UPR CHOP act	UPR XBP1 act	TLR4 MyD88 comp
CC1CN(C=O)CC(C)N1CCN1C(C)CN(C=O)CC1C (stereo not given)	/	-8.0	3.7	/	/	/
O=C(Nc1cccc(C(F)(F)F)c1)c1ccccc1NC(=O)C1CCCCC1	94.5*	-3.3	-19.7	0.5	-1.1	-9.7
CC1Cc2nc(SCC(=O)Nc3nc4ccccc4s3)n(C)c(=O)c2S1 (stereo not given)	75.4*	-4.2	-4.6	1.0	0.1	-1.4
O=C1c2ccc([N+](=O)[O-])cc2C(=O)N1c1ccc(Cl)cn1	-9.3	-21.6	-6.5	1.8	-0.8	9.8
CCc1cc2c(=O)c(-c3nc4ccccc4n3C)c(C)oc2cc1OC(C)=O	/	-6.6	-8.7	-1.6	-7.3	/
CCc1nnc(NC(=O)C(CC)c2ccccc2)s1 (stereo not given)	8.9	-11.5	-3.2	1.1	-4.9	-1.7
CC(C)NC(=S)NC(=O)/C=C/c1cccc2ccccc12	86.5*	-4.3	-7.2	-0.7	-2.5	-22.9
Cc1ccc(N2CCN(c3ccc(C)cc3)C2c2ccncc2)cc1	77.0*	2.9	7.0	-1.1	-3.2	-27.9
CCN(CC)C(=O)CSc1nc2ncc(Br)cc2[nH]1	15.9	-18.4	2.2	3.4	-1.9	0.8
O=C1NC[C@@H](CCCCN2C[C@H](Cc3ccccc3)N(CCC3CCCCC3)C(=O)C2=O)N(CC2CCCCC2)C1=O	/	/	-9.7	/	/	/
Oc1ccccc1-c1cc(-c2ccccc2)n[nH]1	/	-3.6	2.2	4.4	1.8	/
CC1(C(=O)NS(=O)(=O)C2CC2)CCCN(C(=O)c2ccccc2OC(F)(F)F)C1 (stereo not given)	/	/	0.8	/	/	/
CCOC(=O)Nc1cccc2ccccc12	47.9	-0.1	-21.1	-1.3	-1.1	15.9
CC(NC(=O)C(=O)N/N=C/c1ccccc1)c1ccccc1 (stereo not given)	70.9*	-6.3	-8.0	2.4	2.6	-0.8
COc1ccc2c(c1)-c1c(sn(-c3ccccc3)c1=S)C(C)(C)N2	70.0*	8.3	-3.1	0.5	2.2	-11.2
NS(=O)(=O)c1cccc(NC(=O)CCS(=O)(=O)c2ccc(Cl)cc2)c1	-17.6	3.7	5.2	-1.4	-1.5	-4.6
Cc1ccc(-c2cc(-c3ccc(C)cc3O)[nH]n2)cc1	/	-12.0	16.1	5.4	2.1	/
COc1c2occc2c(OC)c2c(=O)cc(C(F)(F)C(F)(F)F)oc12	82.6*	0.1	-0.8	-1.7	2.0	-21.4
O=S(=O)(c1ccc(Cl)cc1)n1nnc2ccccc21	6.7	8.7	-3.5	-0.6	-1.1	-18.3
CC(C)Cn1c(SCc2nc3ccccc3c(=O)[nH]2)nc2ccccc2c1=O	82.4*	-4.1	-1.3	-0.7	1.9	-5.8
CCc1c(C)sc(NC(=O)c2cc(-c3ccc(O)cc3)on2)c1C#N	-10.0	-9.0	2.4	1.2	3.5	10.3
Fc1ccc(-n2c(Cc3ccccc3)nnc2SCc2nc(-c3cccs3)no2)cc1	75.2*	-12.5	2.0	0.1	-2.6	-5.3
Cc1ccc(-n2nnnc2C(Cl)(Cl)c2nnnn2-c2ccc(C)cc2)cc1	80.2*	-8.5	-5.5	4.7	-4.0	1.1
COc1cccc(-n2nnnc2SCC(=O)N2CCCc3ccccc32)c1	70.2*	-2.7	6.4	0.9	2.5	-7.8
CN(CC(=O)Nc1c(Cl)cccc1Cl)CC(=O)N1CCc2ccccc21	/	-3.5	-2.5	/	/	/
SMILES	CHOP inhibitor	TLR9-MyD88 inh	NOD2-RIPK2 inh	UPR CHOP act	UPR XBP1 act	TLR4 MyD88 comp
CC(C)NC(=O)N(C)C[C@@H]1OCc2cnnn2CCCC(=O)N([C@H](C)CO)C[C@H]1C	/	-0.1	-5.2	/	/	/
CC(C)N(Cc1ccccc1)C(=S)NC1CCCCC1	8.0	12.1	-5.7	-1.1	0.6	4.2
O=C(Nc1cccc(C(F)(F)F)c1)C(Sc1ncnc2ccccc12)c1ccccc1 (stereo not given)	76.2*	-3.2	-3.2	0.5	-2.7	8.7
Cn1cnc(CCNC(=O)C[C@H]2CC[C@@H]3[C@H](COC[C@H](O)CN3C(=O)C3CCCC3)O2)c1	/	/	6.4	/	/	/
CCc1c(C)sc(NC(=O)c2cc(CC(C)C)on2)c1C#N	31.9	5.3	3.6	0.9	-1.4	1.4
CSCCNC(=O)C1(C)CCN1C(=O)c1sccc1C (stereo not given)	/	/	-13.2	/	/	/
Cc1ccc(CNc2nc3ccccc3s2)s1	74.1*	4.1	4.3	-4.1	-8.1	5.4
O=C1CC(c2cccc(Cl)c2)c2cc3c(cc2N1)CCC3 (stereo not given)	85.9*	-11.9	-5.2	-2.0	-1.8	7.6
O=C(Cc1ccc(NC(=O)C2CCN(C(=O)C3CCC3)CC2)cc1)Nc1cccc(C(=O)N2CCCCC2)c1	/	4.6	-6.2	/	/	/
O=c1cc(NCc2ccco2)[nH]c(=O)n1-c1ccc(Br)cc1	82.2*	0.6	-3.3	-1.0	-3.5	-5.6
COc1ccc(CNC(=O)CCCOc2cc(=O)n(C)c3ccccc23)cc1	45.5	5.7	1.9	-0.5	-0.9	10.0
OC(c1ccc(-c2ccccc2)cc1)c1ncc(-c2ccc(F)cc2)[nH]1 (stereo not given)	/	/	-1.1	/	/	/
N#Cc1ccc(C(C(=O)NC2CCCCC2)n2c(=O)c(-c3ccco3)nc3ccccc32)cc1 (stereo not given)	/	/	-1.1	/	/	/
Cc1ccc2nc(-c3ccc(NC(=O)CN(c4ccccc4C)S(C)(=O)=O)cc3)sc2c1	70.2*	-0.3	-6.7	5.2	-4.0	6.4
O=C(CCN1C(=O)c2ccccc2C1=O)Oc1ccc2ccccc2c1	38.7	-7.5	-10.7	-0.4	0.7	1.2
COc1cccc(-c2ccc(C#N)c(OC(=O)c3ccc(Cl)cc3)n2)c1	79.9*	-1.6	-3.1	-0.7	-7.6	-1.5
CCOC(=O)[C@]12CCC=C1N(Cc1ccccc1)C(=O)[C@H](CC(=O)NCC1CCCCC1)C2	/	/	13.4	/	/	/
Cc1ccccc1NC(=O)COC(=O)c1ccc(S(C)(=O)=O)c([N+](=O)[O-])c1	103.0*	12.8	7.4	-1.6	-5.6	18.0
CC(C)Cc1cc(C(=O)Nc2sc3c(c2C#N)CCCC3)no1	77.4*	-12.6	-8.6	2.7	0.2	-4.3
